# Assay results from ChEMBL document CHEMBL3779767, “Identification of potent and selective MTH1 inhibitors” (Bioorg Med Chem Lett, 2016).
# The source made the active and inactive calls. The rule behind the calls is not given here.
# What was measured:
# MDA-MB-231 = assay: Antiproliferative activity against human MDA-MB-231 cells assessed as change in phenotypic response up to 50 uM; type: functional, cell-based
# NCI-H358 = assay: Antiproliferative activity against human NCI-H358 cells assessed as change in phenotypic response measured after prolonged treatment; type: functional, cell-based
# [1] = target: Fibroblast growth factor receptor 2 (Homo sapiens) (UniProt P21802); assay: Inhibition of partial length human FGFR2 expressed in bacterial system at 1 uM
# In short: (§1)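 Single-point screen within a 97-kinase profiling panel, with the test compound at 1 µM.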
# [2] = Half life in mouse liver microsomes; type: ADME
# In short: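 Incubated with human or mouse liver microsomes; the read-out was intrinsic clearance alongside half-life, given in hours.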
# [3] = target: Insulin-like growth factor 1 receptor (Homo sapiens) (UniProt P08069); assay: Inhibition of partial length human IGF1R expressed in bacterial system at 1 uM; in short: as §1
# [4] = target: Mast/stem cell growth factor receptor Kit (Homo sapiens) (UniProt P10721); assay: Inhibition of partial length human KIT expressed in bacterial system at 1 uM
# In short: (§2)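 Single-concentration screen at 1 µM test concentration, run as part of a commercial binding/activity profiling panel covering 97 kinases.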
# [5] = target: Receptor tyrosine-protein kinase erbB-4 (Homo sapiens) (UniProt Q15303); assay: Inhibition of partial length human ERBB4 expressed in bacterial system at 1 uM; in short: as §1
# [6] = target: SRSF protein kinase 3 (Homo sapiens) (UniProt Q9UPE1); assay: Inhibition of partial length human SRPK3 expressed in bacterial system at 1 uM
# In short: (§3)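 Single-concentration screen across a panel of 97 kinases, with the test compound at 1 uM.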
# [7] = target: Atypical kinase COQ8A, mitochondrial (Homo sapiens) (UniProt Q8NI60); assay: Inhibition of partial length human ADCK3 expressed in bacterial system at 1 uM; in short: as §1
# [8] = target: Bone morphogenetic protein receptor type-2 (Homo sapiens) (UniProt Q13873); assay: Inhibition of partial length human BMPR2 expressed in mammalian system at 1 uM; in short: as §1
# [9] = target: Phosphatidylinositol 4,5-bisphosphate 3-kinase catalytic subunit gamma isoform (Homo sapiens) (UniProt P48736); assay: Inhibition of partial length human PIK3Cgamma expressed in mammalian system at 1 uM; in short: as §3
# UOK 262 [10] = assay: Antiproliferative activity against human UOK 262 cells assessed as change in phenotypic response measured after prolonged treatment; type: functional, cell-based
# [11] = target: Focal adhesion kinase 1 (Homo sapiens) (UniProt Q05397); assay: Inhibition of partial length human FAK expressed in bacterial system at 1 uM; in short: as §1
# A549 = assay: Antiproliferative activity against human A549 cells assessed as change in phenotypic response up to 50 uM; type: functional, cell-based
# [12] = target: Proto-oncogene tyrosine-protein kinase Src (Homo sapiens) (UniProt P12931); assay: Inhibition of partial length human SRC expressed in bacterial system at 1 uM; in short: as §3
# [13] = target: Serine/threonine-protein kinase PAK 4 (Homo sapiens) (UniProt O96013); assay: Inhibition of partial length human PAK4 expressed in bacterial system at 1 uM; in short: as §3
# [14] = target: Receptor-type tyrosine-protein kinase FLT3 (Homo sapiens) (UniProt P36888); assay: Inhibition of partial length human FLT3 expressed in bacterial system at 1 uM; in short: as §1
# [15] = target: RAC-beta serine/threonine-protein kinase (Homo sapiens) (UniProt P31751); assay: Inhibition of partial length human AKT2 expressed in bacterial system at 1 uM; in short: as §1
# [16] = target: Cyclin-dependent kinase 2 (Homo sapiens) (UniProt P24941); assay: Inhibition of partial length human CDK2 expressed in bacterial system at 1 uM; in short: as §1
# [17] = tested on: Mast/stem cell growth factor receptor Kit (Homo sapiens), P10721 [D816V]; assay: Inhibition of partial length human KIT D816V mutant expressed in bacterial system at 1 uM; in short: as §2
# [18] = target: Serine/threonine-protein kinase ULK2 (Homo sapiens) (UniProt Q8IYT8); assay: Inhibition of partial length human ULK2 expressed in mammalian system at 1 uM; in short: as §3
# Homo sapiens = species: Homo sapiens; assay: Inhibition of partial length human CDK11 expressed in bacterial system at 1 uM
# In short: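 Single-concentration screen within a 97-kinase profiling panel (KinomeEdge), with the compound tested at one fixed concentration across all panel kinases.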
# SAOS-2 [19] = assay: Antiproliferative activity against human Saos2 cells assessed as change in phenotypic response measured after prolonged treatment; type: functional, cell-based
# [20] = target: Serine/threonine-protein kinase Chk1 (Homo sapiens) (UniProt O14757); assay: Inhibition of partial length human CHEK1 expressed in bacterial system at 1 uM; in short: as §1
# [21] = Half life in rat plasma; type: ADME, cell-free
# In short: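 Plasma stability was measured in human and rat plasma, with half-life reported in hours.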
# [22] = target: Serine/threonine-protein kinase PAK 2 (Homo sapiens) (UniProt Q13177); assay: Inhibition of partial length human PAK2 expressed in bacterial system at 1 uM; in short: as §3
# [23] = target: cAMP-dependent protein kinase catalytic subunit alpha (Homo sapiens) (UniProt P17612); assay: Inhibition of partial length human PKACalpha expressed in bacterial system at 1 uM; in short: as §3
# [24] = target: Fibroblast growth factor receptor 3 (Homo sapiens) (UniProt P22607); assay: Inhibition of partial length human FGFR3 expressed in bacterial system at 1 uM; in short: as §1
# [25] = target: Tyrosine-protein kinase JAK3 (Homo sapiens) (UniProt P52333); assay: Inhibition of partial length human JAK3 JH1 catalytic domain expressed in mammalian system at 1 uM; in short: as §1
# [26] = target: Activin receptor type-1B (Homo sapiens) (UniProt P36896); assay: Inhibition of partial length human ACVR1B expressed in bacterial system at 1 uM; in short: as §1
# [27] = tested on: Epidermal growth factor receptor (Homo sapiens), P04626+P00533+Q15303+P21860 [L858R]; assay: Inhibition of partial length human EGFR L858R mutant expressed in bacterial system at 1 uM; in short: as §2
# [28] = target: Tyrosine-protein kinase JAK2 (Homo sapiens) (UniProt O60674); assay: Inhibition of partial length human JAK2 JH1 catalytic domain expressed in mammalian system at 1 uM; in short: as §1
# [29] = Fraction unbound in human plasma; type: ADME, cell-free
# [30] = target: RAF proto-oncogene serine/threonine-protein kinase (Homo sapiens) (UniProt P04049); assay: Inhibition of partial length human RAF1 expressed in bacterial system at 1 uM; in short: as §3
# [31] = target: Protein kinase C epsilon type (Homo sapiens) (UniProt Q02156); assay: Inhibition of partial length human PRKCE expressed in mammalian system at 1 uM; in short: as §3
# SAOS-2 [32] = assay: Antiproliferative activity against human Saos2 cells assessed as change in phenotypic response up to 50 uM; type: functional, cell-based
# HMEC = assay: Cytotoxicity against human HMEC cells assessed as change in phenotypic response up to 50 uM; type: cell-based
# [33] = target: Inhibitor of nuclear factor kappa-B kinase subunit beta (Homo sapiens) (UniProt O14920); assay: Inhibition of partial length human IKKbeta expressed in mammalian system at 1 uM; in short: as §1
# MRC5 = assay: Cytotoxicity against human MRC5 cells assessed as change in phenotypic response up to 50 uM; type: cell-based
# [34] = target: Insulin receptor (Homo sapiens) (UniProt P06213); assay: Inhibition of partial length human INSR expressed in mammalian system at 1 uM; in short: as §1
# UOK 262 [35] = assay: Antiproliferative activity against human UOK 262 cells assessed as change in phenotypic response up to 50 uM; type: functional, cell-based
# Focal adhesion kinase 1 (Homo sapiens), sequence (Q05397 2-1052 limits assumed): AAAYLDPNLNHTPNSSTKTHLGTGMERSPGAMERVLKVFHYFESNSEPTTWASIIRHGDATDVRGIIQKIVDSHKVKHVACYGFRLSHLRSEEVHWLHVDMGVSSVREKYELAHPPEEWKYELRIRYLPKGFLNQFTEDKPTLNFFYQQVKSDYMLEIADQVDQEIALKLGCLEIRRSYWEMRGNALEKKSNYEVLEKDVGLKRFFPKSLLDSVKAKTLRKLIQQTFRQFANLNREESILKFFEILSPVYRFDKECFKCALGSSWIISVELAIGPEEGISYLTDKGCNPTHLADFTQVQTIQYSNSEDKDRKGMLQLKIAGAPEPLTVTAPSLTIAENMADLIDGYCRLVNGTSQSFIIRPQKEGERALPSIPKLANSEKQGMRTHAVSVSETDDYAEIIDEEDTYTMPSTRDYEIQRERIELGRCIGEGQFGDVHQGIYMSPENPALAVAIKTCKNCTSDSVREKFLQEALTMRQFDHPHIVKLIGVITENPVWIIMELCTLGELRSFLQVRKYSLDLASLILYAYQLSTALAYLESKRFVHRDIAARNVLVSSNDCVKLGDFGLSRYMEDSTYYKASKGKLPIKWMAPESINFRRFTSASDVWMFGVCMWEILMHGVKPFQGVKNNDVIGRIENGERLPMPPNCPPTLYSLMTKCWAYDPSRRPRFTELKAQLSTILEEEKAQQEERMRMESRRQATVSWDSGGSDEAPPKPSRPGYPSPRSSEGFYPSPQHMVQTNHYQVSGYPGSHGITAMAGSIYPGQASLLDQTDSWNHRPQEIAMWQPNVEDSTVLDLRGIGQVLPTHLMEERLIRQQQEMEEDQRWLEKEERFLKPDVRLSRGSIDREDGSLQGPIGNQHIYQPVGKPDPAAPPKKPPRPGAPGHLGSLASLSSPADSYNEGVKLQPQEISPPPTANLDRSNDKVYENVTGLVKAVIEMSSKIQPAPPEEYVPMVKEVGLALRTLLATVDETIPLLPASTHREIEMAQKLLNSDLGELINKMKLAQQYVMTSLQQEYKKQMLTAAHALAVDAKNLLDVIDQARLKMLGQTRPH
# RAF proto-oncogene serine/threonine-protein kinase (Homo sapiens), sequence (P04049 whole entry): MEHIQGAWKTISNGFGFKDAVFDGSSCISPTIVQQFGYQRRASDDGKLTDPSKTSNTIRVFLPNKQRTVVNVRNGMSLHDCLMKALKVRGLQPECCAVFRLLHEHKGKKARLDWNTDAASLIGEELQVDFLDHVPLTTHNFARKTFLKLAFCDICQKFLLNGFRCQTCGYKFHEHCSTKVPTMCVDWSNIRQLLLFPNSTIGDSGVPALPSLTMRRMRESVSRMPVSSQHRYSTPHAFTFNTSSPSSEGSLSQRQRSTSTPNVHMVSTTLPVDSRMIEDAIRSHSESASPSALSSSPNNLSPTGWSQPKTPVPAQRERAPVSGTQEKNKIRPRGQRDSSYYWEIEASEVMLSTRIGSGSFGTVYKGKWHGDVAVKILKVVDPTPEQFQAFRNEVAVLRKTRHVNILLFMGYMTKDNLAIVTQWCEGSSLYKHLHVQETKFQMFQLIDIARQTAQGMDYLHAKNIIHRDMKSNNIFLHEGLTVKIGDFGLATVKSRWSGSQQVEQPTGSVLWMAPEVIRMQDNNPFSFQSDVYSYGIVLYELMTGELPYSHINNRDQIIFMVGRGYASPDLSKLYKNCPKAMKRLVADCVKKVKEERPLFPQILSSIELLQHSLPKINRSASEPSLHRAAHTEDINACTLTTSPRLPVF
# Mast/stem cell growth factor receptor Kit (Homo sapiens), P10721 [D816V], sequence (P10721 whole entry D816V): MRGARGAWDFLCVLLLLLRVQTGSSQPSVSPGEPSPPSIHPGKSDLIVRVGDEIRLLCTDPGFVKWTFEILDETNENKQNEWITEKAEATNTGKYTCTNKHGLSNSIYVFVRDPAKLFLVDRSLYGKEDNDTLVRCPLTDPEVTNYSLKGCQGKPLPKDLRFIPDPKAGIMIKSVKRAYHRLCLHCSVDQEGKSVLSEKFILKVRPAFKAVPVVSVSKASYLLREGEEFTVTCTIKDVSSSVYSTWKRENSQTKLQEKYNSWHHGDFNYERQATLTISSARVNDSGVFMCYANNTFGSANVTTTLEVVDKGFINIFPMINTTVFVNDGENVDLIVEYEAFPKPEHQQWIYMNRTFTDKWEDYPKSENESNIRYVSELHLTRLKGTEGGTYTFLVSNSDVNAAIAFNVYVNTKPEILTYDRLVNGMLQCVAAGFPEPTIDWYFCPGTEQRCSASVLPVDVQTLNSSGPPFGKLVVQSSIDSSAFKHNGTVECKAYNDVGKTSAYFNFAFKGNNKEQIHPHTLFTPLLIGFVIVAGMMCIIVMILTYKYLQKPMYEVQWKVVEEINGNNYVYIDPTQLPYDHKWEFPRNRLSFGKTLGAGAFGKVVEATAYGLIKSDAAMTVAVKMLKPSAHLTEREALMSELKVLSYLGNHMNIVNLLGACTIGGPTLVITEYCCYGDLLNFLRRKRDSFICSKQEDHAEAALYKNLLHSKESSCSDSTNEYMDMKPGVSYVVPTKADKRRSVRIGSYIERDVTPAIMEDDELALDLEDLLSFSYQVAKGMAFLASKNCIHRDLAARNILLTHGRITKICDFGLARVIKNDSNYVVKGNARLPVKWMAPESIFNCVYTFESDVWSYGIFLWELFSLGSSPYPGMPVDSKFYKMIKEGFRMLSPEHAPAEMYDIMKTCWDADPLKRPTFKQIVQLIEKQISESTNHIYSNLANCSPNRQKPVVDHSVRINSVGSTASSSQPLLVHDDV
# Receptor-type tyrosine-protein kinase FLT3 (Homo sapiens), sequence (P36888 whole entry): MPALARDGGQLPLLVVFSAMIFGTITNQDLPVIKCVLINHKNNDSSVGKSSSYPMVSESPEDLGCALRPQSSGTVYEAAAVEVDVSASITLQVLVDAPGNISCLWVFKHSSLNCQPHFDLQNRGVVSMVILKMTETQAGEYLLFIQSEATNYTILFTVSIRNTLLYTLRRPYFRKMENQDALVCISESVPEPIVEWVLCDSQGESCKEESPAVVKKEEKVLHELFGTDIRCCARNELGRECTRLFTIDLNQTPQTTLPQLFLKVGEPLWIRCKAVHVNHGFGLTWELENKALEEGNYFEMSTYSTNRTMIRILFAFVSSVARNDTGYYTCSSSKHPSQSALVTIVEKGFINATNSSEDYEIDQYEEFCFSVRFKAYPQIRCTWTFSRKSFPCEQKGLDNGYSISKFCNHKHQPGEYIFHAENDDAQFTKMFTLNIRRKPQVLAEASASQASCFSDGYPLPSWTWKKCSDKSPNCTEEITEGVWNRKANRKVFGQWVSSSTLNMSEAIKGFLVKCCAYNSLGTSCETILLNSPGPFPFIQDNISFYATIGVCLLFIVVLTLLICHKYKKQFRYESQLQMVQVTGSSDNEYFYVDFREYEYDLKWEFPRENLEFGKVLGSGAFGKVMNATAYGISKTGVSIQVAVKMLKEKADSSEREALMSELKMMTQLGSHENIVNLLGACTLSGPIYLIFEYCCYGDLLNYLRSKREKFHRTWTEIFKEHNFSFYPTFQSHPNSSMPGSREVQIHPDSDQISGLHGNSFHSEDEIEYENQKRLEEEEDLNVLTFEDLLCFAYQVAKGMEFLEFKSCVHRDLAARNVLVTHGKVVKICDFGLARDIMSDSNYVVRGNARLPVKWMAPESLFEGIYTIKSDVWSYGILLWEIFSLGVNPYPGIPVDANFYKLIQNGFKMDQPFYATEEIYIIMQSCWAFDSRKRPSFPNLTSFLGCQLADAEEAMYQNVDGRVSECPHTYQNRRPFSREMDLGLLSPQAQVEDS
# Fibroblast growth factor receptor 3 (Homo sapiens), sequence (P22607 23-806 limits assumed): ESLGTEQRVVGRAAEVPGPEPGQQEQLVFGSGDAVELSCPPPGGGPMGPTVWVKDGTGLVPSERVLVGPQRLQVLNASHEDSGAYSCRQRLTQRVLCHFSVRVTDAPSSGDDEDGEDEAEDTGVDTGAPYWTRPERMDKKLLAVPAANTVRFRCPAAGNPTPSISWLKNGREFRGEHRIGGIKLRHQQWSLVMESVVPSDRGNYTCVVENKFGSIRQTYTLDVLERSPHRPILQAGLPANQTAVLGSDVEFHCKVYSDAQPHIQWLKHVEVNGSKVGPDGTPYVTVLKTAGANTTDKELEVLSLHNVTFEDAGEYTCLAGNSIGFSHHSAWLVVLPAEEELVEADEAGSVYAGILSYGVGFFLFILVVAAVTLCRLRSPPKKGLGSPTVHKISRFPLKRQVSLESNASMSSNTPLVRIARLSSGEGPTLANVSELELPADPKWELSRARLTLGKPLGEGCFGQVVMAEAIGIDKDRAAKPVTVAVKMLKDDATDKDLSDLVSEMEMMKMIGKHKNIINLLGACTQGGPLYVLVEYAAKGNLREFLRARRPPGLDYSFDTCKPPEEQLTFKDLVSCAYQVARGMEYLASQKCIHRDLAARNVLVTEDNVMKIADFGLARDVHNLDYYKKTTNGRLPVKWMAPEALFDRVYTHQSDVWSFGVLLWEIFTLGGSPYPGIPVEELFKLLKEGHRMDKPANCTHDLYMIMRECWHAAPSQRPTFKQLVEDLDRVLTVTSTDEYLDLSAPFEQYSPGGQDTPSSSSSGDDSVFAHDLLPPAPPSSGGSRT
# Atypical kinase COQ8A, mitochondrial (Homo sapiens), sequence (Q8NI60 163-647 limits assumed): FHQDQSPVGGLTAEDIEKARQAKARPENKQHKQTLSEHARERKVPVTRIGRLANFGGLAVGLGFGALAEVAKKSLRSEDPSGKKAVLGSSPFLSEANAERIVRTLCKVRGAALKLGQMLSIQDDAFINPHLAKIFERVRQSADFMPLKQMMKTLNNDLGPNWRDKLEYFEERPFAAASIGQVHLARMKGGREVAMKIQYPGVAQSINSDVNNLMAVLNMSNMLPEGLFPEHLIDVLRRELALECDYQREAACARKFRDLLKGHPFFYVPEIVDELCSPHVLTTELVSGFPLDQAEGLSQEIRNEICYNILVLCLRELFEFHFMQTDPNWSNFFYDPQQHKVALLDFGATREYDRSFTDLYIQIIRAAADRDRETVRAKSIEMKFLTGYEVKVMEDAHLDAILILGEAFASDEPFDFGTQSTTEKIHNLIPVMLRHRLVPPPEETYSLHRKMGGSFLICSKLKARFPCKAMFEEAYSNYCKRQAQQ
# Mast/stem cell growth factor receptor Kit (Homo sapiens), sequence (P10721 whole entry): as the sequence (P10721 whole entry D816V) above, with V816D counted along it
smiles,measurement,setting,value
Cc1cnc(N)nc1OCC(C)(C)CO,Activity,MDA-MB-231,inactive
same,Activity,NCI-H358,inactive
same,inhibition,[1],inactive
same,half-life,[2],1.5 h
same,inhibition,[3],inactive
same,inhibition,[4],inactive
same,inhibition,[5],inactive
same,inhibition,[6],inactive
same,inhibition,[7],inactive
same,inhibition,[8],inactive
same,inhibition,[9],inactive
same,Activity,UOK 262 [10],inactive
same,inhibition,[11],inactive
same,Activity,A549,inactive
same,inhibition,[12],inactive
same,inhibition,[13],inactive
same,inhibition,[14],inactive
same,inhibition,[15],inactive
same,inhibition,[16],inactive
same,inhibition,[17],inactive
same,inhibition,[18],inactive
same,inhibition,Homo sapiens,inactive
same,Activity,SAOS-2 [19],inactive
same,inhibition,[20],inactive
same,half-life,[21],86 h
same,inhibition,[22],inactive
same,inhibition,[23],inactive
same,inhibition,[24],inactive
same,inhibition,[25],inactive
same,inhibition,[26],inactive
same,inhibition,[27],inactive
same,inhibition,[28],inactive
same,fraction unbound,[29],0.46
same,inhibition,[30],inactive
same,inhibition,[31],inactive
same,Activity,SAOS-2 [32],inactive
same,Activity,HMEC,Non-toxic
same,inhibition,[33],inactive
same,Activity,MRC5,Non-toxic
same,inhibition,[34],inactive
same,Activity,UOK 262 [35],inactive
